Published values of several laboratories.
Protocols differ between the studies behind these lines. Converted amounts (≈) assume the structure as drawn.

| Structure (SMILES) | tested on | test | conditions | quantity | value |
| --- | --- | --- | --- | --- | --- |
| COc1cc(Nc2nccc(-c3cnn4nc(OC)ccc34)n2)cc(C(F)(F)F)c1 | SJSA-1 | cell growth or viability, ATP luminescence |  | IC50 | 510 nM |
| CC(=O)Nc1cccc(-n2c(=O)n(C3CC3)c(=O)c3c(Nc4ccc(I)cc4F)n(C)c(=O)c(C)c32)c1 | SW-620 | cell growth or viability, resazurin | 390 pM, 72 h | viability | 94.8% |
| CC1(C)S[C@@H]2[C@H](NC(=O)[C@H](N)c3ccccc3)C(=O)N2[C@H]1C(=O)O | Haemophilus influenzae | microbial growth |  | MIC90 | 128 µg/mL (≈ 366 µM) |
| CCc1ccc(NC(=O)Cc2c[nH]c3ccccc23)cc1 |  | DPPH scavenging |  | IC50 | 1920 nM |
| O=C(O)c1cn(C2CC2)c2cc(N3CCNCC3)c(F)cc2c1=O | Haemophilus influenzae | microbial growth |  | MIC90 | 0.03 µg/mL (≈ 0.0905 µM) |
| O=C(Cc1c[nH]c2ccccc12)Nc1ccc(F)c(F)c1 |  | DPPH scavenging |  | IC50 | 1420 nM |
| O=C1O[C@H]([C@@H](O)CO)C(O)=C1O |  | DPPH scavenging |  | IC50 | 4.8 µg/mL |
| CC(C)C[C@H](NC(=O)[C@H](Cc1ccccc1)NC(=O)c1cnccn1)B(O)O | NCI-H441 | cell growth or viability, ATP luminescence |  | IC50 | 9 nM |
| COc1cc(NC(=O)Cc2c[nH]c3ccccc23)ccc1C |  | DPPH scavenging |  | IC50 | 1530 nM |
